Assay results published in ChEMBL document CHEMBL1157638, “Fluorescent epigenetic small molecule induces expression of the tumor suppressor ras-association domain family 1A and inhibits human prostate xenograft” (J Med Chem, 2010).
Activity calls are given as the source filed them. The rule behind the calls is not given here.

Columns and labels:
[1] = test system: LOX IMVI; test: Growth inhibition of human LOXIMVI cells; type: functional
[2] = test system: NCI-H322M; test: Growth inhibition of human NCI-H322M cells; type: functional
[3] = test system: T47D; test: Growth inhibition of human T47D cells assessed as cell growth at 10 uM relative to untreated control; type: functional; settings: read-out: Activity
[4] = test system: HOP-62; test: Growth inhibition of human HOP62 cells assessed as cell growth at 1 nM relative to untreated control; type: functional; settings: read-out: Activity
Outline: (§1)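 Run externally at the National Cancer Institute as a 59-cell-line panel screen, with concentrations up to 100 μM. Growth was scored relative to control, where negative growth or total cell kill was possible. Data are in the Supporting Information.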

[5] = test system: HT-29; test: Growth inhibition of human HT-29 cells assessed as cell growth at 1 uM relative to untreated control; type: functional; settings: read-out: Activity
[6] = test system: SR; test: Growth inhibition of human SR cells assessed as cell growth at 10 nM relative to untreated control; type: functional; settings: read-out: Activity
[7] = test system: OVCAR-8; test: Growth inhibition of human OVCAR8 cells assessed as cell growth at 10 uM relative to untreated control; type: functional; settings: read-out: Activity
[8] = test system: MDA-MB-435; test: Growth inhibition of human MDA-MB-435 cells assessed as cell growth at 10 nM relative to untreated control; type: functional; settings: read-out: Activity
[9] = molecular target: DNA (cytosine-5)-methyltransferase 3B (Homo sapiens) (UniProt Q9UBC3); test: Binding affinity to DNMT3b in human PC3 cells cytoplasm at 5 uM after 6 hrs by antibody staining; type: cell-based; settings: PC-3
Outline: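 PC-3 cells were plated overnight on fibronectin/[…]-coated slides and treated with 5 μM compound or DMSO for 1-6 h. Cells were PBS-washed, fixed in 4% formaldehyde, and stained with propidium iodide (nuclei) and anti-DNMT3a or anti-DNMT3b antibody. The compound was excited at 725 nm by multiphoton laser and imaged through a 500-550 nm filter by confocal microscopy.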

[10] = Growth inhibition of human […] cells; type: functional
[11] = test system: MDA-MB-231; test: Growth inhibition of human MDA-MB-231 cells assessed as cell growth at 100 nM relative to untreated control; type: functional; settings: read-out: Activity
[12] = test system: UO-31; test: Growth inhibition of human UO31 cells assessed as cell growth at 10 nM relative to untreated control; type: functional; settings: read-out: Activity
[13] = test system: BT-549; test: Growth inhibition of human BT549 cells assessed as cell growth at 100 nM relative to untreated control; type: functional; settings: read-out: Activity
[14] = test system: EKVX; test: Growth inhibition of human EKVX cells assessed as cell growth at 10 uM relative to untreated control; type: functional; settings: read-out: Activity; outline: as §1
[15] = test system: OVCAR-5; test: Growth inhibition of human OVCAR5 cells assessed as cell growth at 1 uM relative to untreated control; type: functional; settings: read-out: Activity
[16] = test system: NCI-H522; test: Growth inhibition of human NCI-H522 cells assessed as cell growth at 100 nM relative to untreated control; type: functional; settings: read-out: Activity
[17] = test system: SK-OV-3; test: Growth inhibition of human SKOV3 cells assessed as cell growth at 1 nM relative to untreated control; type: functional; settings: read-out: Activity
[18] = test system: SF-295; test: Growth inhibition of human SF295 cells; type: functional
[19] = test system: SN12C; test: Growth inhibition of human SN12C cells assessed as cell growth at 1 nM relative to untreated control; type: functional; settings: read-out: Activity
[20] = test system: SW-620; test: Growth inhibition of human SW620 cells assessed as cell growth at 100 nM relative to untreated control; type: functional; settings: read-out: Activity
[21] = test system: SF-268; test: Growth inhibition of human SF268 cells assessed as cell growth at 10 uM relative to untreated control; type: functional; settings: read-out: Activity
[22] = test system: HT-29; test: Growth inhibition of human HT-29 cells; type: functional
[23] = test system: TK-10; test: Growth inhibition of human TK10 cells assessed as cell growth at 10 uM relative to untreated control; type: functional; settings: read-out: Activity
[24] = test system: RXF 393; test: Growth inhibition of human RXF393 cells assessed as cell growth at 1 uM relative to untreated control; type: functional; settings: read-out: Activity
[25] = test system: SK-MEL-5; test: Growth inhibition of human SK-MEL-5 cells assessed as cell growth at 1 uM relative to untreated control; type: functional; settings: read-out: Activity
[26] = test system: NCI-H23; test: Growth inhibition of human NCI-H23 cells assessed as cell growth at 10 nM relative to untreated control; type: functional; settings: read-out: Activity
[27] = test system: SK-OV-3; test: Growth inhibition of human SKOV3 cells; type: functional
[28] = test system: MDA-MB-231; test: Growth inhibition of human MDA-MB-231 cells assessed as cell growth at 1 nM relative to untreated control; type: functional; settings: read-out: Activity
[29] = test system: COLO 205; test: Growth inhibition of human COLO205 cells assessed as cell growth at 1 uM relative to untreated control; type: functional; settings: read-out: Activity
[30] = test system: NCI/ADR-RES; test: Growth inhibition of human NCI/ADR-RES cells assessed as cell growth at 1 uM relative to untreated control; type: functional; settings: read-out: Activity
[31] = test system: PC-3; test: Increase in RASSF1A gene expression in human PC3 cells at 5 uM after 3 days hrs by RT-PCR; type: functional, cell-based
Outline: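 PC-3 cells incubated 3 days with compound, then RNA extracted with TRIzol. 500 ng total RNA reverse-transcribed with random hexamers. RASSF1A amplified with previously described primers and conditions. Products run on 1.5% agarose and stained with ethidium bromide. Bands quantified by densitometry against untreated cells, with RASSF1A re-expression from the reference alkaloid set to 100%.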

[32] = test system: HOP-62; test: Growth inhibition of human HOP62 cells assessed as cell growth at 100 nM relative to untreated control; type: functional; settings: read-out: Activity; outline: as §1
[33] = Growth inhibition of human […] cells assessed as cell growth at 1 uM relative to untreated control; type: functional; settings: read-out: Activity
[34] = test system: NCI/ADR-RES; test: Growth inhibition of human NCI/ADR-RES cells assessed as cell growth at 100 nM relative to untreated control; type: functional; settings: read-out: Activity
[35] = test system: BT-549; test: Growth inhibition of human BT549 cells; type: functional
[36] = test system: ACHN; test: Growth inhibition of human ACHN cells assessed as cell growth at 1 nM relative to untreated control; type: functional; settings: read-out: Activity
[37] = Growth inhibition of human Hs 578T cells; type: functional
[38] = test system: SK-MEL-2; test: Growth inhibition of human SK-MEL-2 cells assessed as cell growth at 10 uM relative to untreated control; type: functional; settings: read-out: Activity
[39] = test system: SK-MEL-28; test: Growth inhibition of human SK-MEL-28 cells assessed as cell growth at 1 uM relative to untreated control; type: functional; settings: read-out: Activity
[40] = test system: CCRF-CEM; test: Growth inhibition of human CCRF-CEM cells assessed as cell growth at 100 nM relative to untreated control; type: functional; settings: read-out: Activity
[41] = test system: UACC-62; test: Growth inhibition of human UACC62 cells assessed as cell growth at 1 uM relative to untreated control; type: functional; settings: read-out: Activity
[42] = test system: SR; test: Growth inhibition of human SR cells assessed as cell growth at 1 uM relative to untreated control; type: functional; settings: read-out: Activity
[43] = read-out: LC50 (the source's name)

Compound `COc1ccc2c(c1)[nH]c1c(C)c(OS(=O)(=O)c3cccc4c(N(C)C)cccc34)ccc12` has a GI50 [1] of 48.4 µM, a TGI [1] greater than 100 µM and a CC50 [1, 43] greater than 100 µM. The GI50 [2] was 12.8 µM, the TGI [2] was greater than 100 µM and the CC50 [2, 43] was greater than 100 µM. It also gave a growth at 10 µM [3] of 2%, a growth at 0.001 µM [4] of 101% and a growth at 1 µM [5] of 13%. It also gave a growth at 0.01 µM [6] of 91%, a growth at 10 µM [7] of 24% and a growth at 0.01 µM [8] of 95%. The Activity [9] was “Active”, the GI50 [10] was 2840 nM and the TGI [10] was 24 µM. For the same compound, the CC50 [10, 43] was greater than 100 µM, the growth at 0.1 µM [11] was 85% and the growth at 0.01 µM [12] was 92%. The growth at 0.1 µM [13] was 93%, the growth at 10 µM [14] was 16% and the growth at 1 µM [15] was 101%. It also gave a growth at 0.1 µM [16] of 100%, a growth at 0.001 µM [17] of 103% and a GI50 [18] of 3.4 µM. It also gave a TGI [18] greater than 100 µM, a CC50 [18, 43] greater than 100 µM and a growth at 0.001 µM [19] of 96%. For the same compound, the growth at 0.1 µM [20] was 95%, the growth at 10 µM [21] was 27% and the GI50 [22] was 3.71 µM. For the same compound, the TGI [22] was greater than 100 µM, the CC50 [22, 43] was greater than 100 µM and the growth at 10 µM [23] was 6%. The growth at 1 µM [24] was -29%, the growth at 1 µM [25] was -3% and the growth at 0.01 µM [26] was 91%. It also gave a GI50 [27] of 5.47 µM, a TGI [27] greater than 100 µM and a CC50 [27, 43] greater than 100 µM. For the same compound, the growth at 0.001 µM [28] was 97%, the growth at 1 µM [29] was 23% and the growth at 1 µM [30] was 28%. For the same compound, the Activity [31] was “Active”, the growth at 0.1 µM [32] was 106% and the growth at 1 µM [33] was 1%. The growth at 0.1 µM [34] was 93%, the GI50 [35] was 5.08 µM and the TGI [35] was greater than 100 µM. It also gave a CC50 [35, 43] greater than 100 µM, a growth at 0.001 µM [36] of 100% and a GI50 [37] of 36.3 µM. It also gave a TGI [37] of 93.7 µM, a CC50 [37, 43] greater than 100 µM and a growth at 10 µM [38] of 18%. It also gave a growth at 1 µM [39] of 39%, a growth at 0.1 µM [40] of 91% and a growth at 1 µM [41] of 28%. It also gave a growth at 1 µM [42] of 13%.
